Columns and labels:
K562 = experiment: Antiproliferative activity against human K562 cells after 48 hrs by MTT assay; assay type: functional; settings: K562, 48 h
Summary of the method: (§1)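 Log-phase cells, harvested by trypsinization, seeded 24 h, then exposed to a range of compound concentrations for 48 h. Culture in RPMI 1640 with 4% FBS, penicillin/streptomycin, 37°C, 5% CO2. DMSO below 1% final; 5-Fu as positive control. Readout is MTT (0.5 mg/mL, 4 h), formazan dissolved in DMSO, absorbance at 570 nm. GI50 = 50% growth inhibition versus untreated cells; means ± SD of at least two independent experiments.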

SH-SY5Y [1] = experiment: Antiproliferative activity against human SH-SY5Y cells after 48 hrs by MTT assay; assay type: functional; summary of the method: as §1
AGS = experiment: Antiproliferative activity against human AGS cells after 48 hrs by MTT assay; assay type: functional; summary of the method: as §1
[2] = Cytotoxicity against mouse HT22 cells after 48 hrs by MTT assay; assay type: cell-based, HT-22
Summary of the method: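 MTT readout after 48 h exposure; CC50 is the 50% cytotoxic concentration, mean of three repeated experiments.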

[3] = Selectivity ratio of GI50 for human K562 cells to GI50 for human SH-SY5Y cells; assay type: functional
[4] = Selectivity ratio of GI50 for human AGS cells to GI50 for human SH-SY5Y cells; assay type: functional
[5] = Selectivity index, ratio of GI50 for mouse HT22 cells to GI50 for human SH-SY5Y cells; assay type: toxicity; settings: HT22 cells and SH-SY5Y cells, read-out: RatioGI50
SH-SY5Y [6] = experiment: Potency index, ratio of 5-Fu GI50 to test compound GI50 for human SH-SY5Y cells; assay type: functional
Tubulin (Sus scrofa) = experiment: Inhibition of pig brain tubulin polymerization at 10 uM by spectrophotometry relative to control

Compound	GI50 (K562) [µM]	GI50 (SH-SY5Y [1]) [µM]	GI50 (AGS) [µM]	inhibition (Tubulin (Sus scrofa)) [%]	CC50 at 48 h [2] [µM]	RatioGI50 [3]	RatioGI50 [4]	selectivity ratio [5]	RatioGI50 (SH-SY5Y [6])
COc1cc(Cn2cnc3c(Cl)ncnc32)cc(OC)c1	> 100	> 100	> 100	–	–	–	–	–	–
COc1ccc(Cn2cnc3c(Cl)ncnc32)cc1	> 50	> 50	29	–	–	–	–	–	–
COc1cc(Cn2cnc3c(Cl)nc(Cl)nc32)cc(OC)c1OC	4.3	9.6	9.4	13	–	–	–	–	–
COc1ccc(Cn2cnc3c(Cl)nc(Cl)nc32)cc1	36	7.7	19	25	–	–	–	–	–

More lines, main results first:

GI50 (K562) [µM]	GI50 (SH-SY5Y [1]) [µM]	GI50 (AGS) [µM]	inhibition (Tubulin (Sus scrofa)) [%]	Compound	CC50 at 48 h [2] [µM]	RatioGI50 [3]	RatioGI50 [4]	selectivity ratio [5]	RatioGI50 (SH-SY5Y [6])
> 100	0.43	> 100	18	COc1ccc(N(C)c2ncnc3c2ncn3Cc2ccc(OC)c(OC)c2)cc1	> 100	>230	>230	230	28
> 100	> 100	> 100	–	COc1ccc(N(C)c2ncnc3c2ncn3C)cc1	–	–	–	–	–

Source: ChEMBL document CHEMBL4130374, “Discovery of 9H-purins as potential tubulin polymerization inhibitors: Synthesis, biological evaluation and structure-activity relationships” (Eur J Med Chem, 2017)
